Reference: ChEMBL document CHEMBL3351896, “Small Molecule that Reverses Dexamethasone Resistance in T-cell Acute Lymphoblastic Leukemia (T-ALL)” (ACS Med Chem Lett, 2014)
Calls of active or inactive are those of the source. The calls are words filed in the database; no cut-off is given here.

Tests used:
[1] = system: CUTLL1; assay: Effect on MCM10 gene expression in human CUTLL1 cells in absence of 1 uM dexamethasone at 30 uM after 24 hrs by microarray method; assay type: functional, cell-based
Procedure, shortened: (§1)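 CUTLL1 T-ALL cells exposed 24 h to vehicle (DMSO), dexamethasone alone (1 μM), test agent alone (30 μM), or dexamethasone (1 μM) plus test agent (30 μM), in triplicate. Expression profiled by microarray. Leading-edge genes from GSEA were compared between the dexamethasone-plus-agent and dexamethasone-alone groups, using glucocorticoid-regulated gene sets from ALL patients on glucocorticoid therapy.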

[2] = system: CUTLL1; assay: Effect on TWISTNB gene expression in human CUTLL1 cells in presence of 1 uM dexamethasone at 30 uM after 24 hrs by microarray method; assay type: functional, cell-based
Procedure, shortened: (§2)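 Human CUTLL1 T-ALL cells exposed for 24 h to vehicle (DMSO), dexamethasone alone (1 μM), test compound alone (30 μM), or dexamethasone 1 μM plus compound 30 μM, each in triplicate. Expression profiled by microarray. Glucocorticoid-regulated gene sets from ALL patients on glucocorticoid therapy scored by GSEA. Leading-edge genes compared between the combination and dexamethasone alone.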

[3] = system: CUTLL1; assay: Effect on E2F7 gene expression in human CUTLL1 cells in absence of 1 uM dexamethasone at 30 uM after 24 hrs by microarray method; assay type: functional, cell-based; procedure, shortened: as §1
[4] = system: CUTLL1; assay: Effect on RRM1 gene expression in human CUTLL1 cells in absence of 1 uM dexamethasone at 30 uM after 24 hrs by microarray method; assay type: functional, cell-based; procedure, shortened: as §2
[5] = system: CUTLL1; assay: Effect on SMC2 gene expression in human CUTLL1 cells in presence of 1 uM dexamethasone at 30 uM after 24 hrs by microarray method; assay type: functional, cell-based; procedure, shortened: as §2
[6] = system: CUTLL1; assay: Increase in GR expression in human CUTLL1 cells at 25 to 50 uM in presence of 1 uM dexamethasone and 1 uM […] and glucocorticoid receptor antagonist RU486 after 24 hrs by Western blotting method; assay type: functional, cell-based
Procedure, shortened: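 CUTLL1 cells exposed to compound (25 or 50 μM) alone, with 1 μM dexamethasone, or with dexamethasone plus 1 μM RU486, for 6 or 24 h. GR measured as protein by Western blot and as transcript by RT-qPCR.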

[7] = system: CUTLL1; assay: Effect on TSR1 gene expression in human CUTLL1 cells in presence of 1 uM dexamethasone at 30 uM after 24 hrs by microarray method; assay type: functional, cell-based; procedure, shortened: as §2
[8] = system: CUTLL1; assay: Growth inhibition of human CUTLL1 cells at 50 uM in presence of etoposide after 48 hrs by alamar blue assay; assay type: functional, cell-based
[9] = system: CUTLL1; assay: Effect on ATAD2 gene expression in human CUTLL1 cells in presence of 1 uM dexamethasone at 30 uM after 24 hrs by microarray method; assay type: functional, cell-based; procedure, shortened: as §1
[10] = system: CUTLL1; assay: Growth inhibition of human CUTLL1 cells at 12.5 to 50 uM in presence of 1 uM dexamethasone and 1 uM […] and glucocorticoid receptor antagonist RU486 after 48 hrs by alamar blue assay; assay type: functional, cell-based
Procedure, shortened: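 CUTLL1 cells treated for 48 h with compound, with or without dexamethasone 1 μM and RU486 1 μM. Growth inhibition read out by alamar blue.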

[11] = system: CUTLL1; assay: Effect on HELLS gene expression in human CUTLL1 cells in presence of 1 uM dexamethasone at 30 uM after 24 hrs by microarray method; assay type: functional, cell-based; procedure, shortened: as §1
[12] = system: CUTLL1; assay: Effect on SMAP2 gene expression in human CUTLL1 cells in absence of 1 uM dexamethasone at 30 uM after 24 hrs by microarray method; assay type: functional, cell-based; procedure, shortened: as §2
[13] = target: Gamma-secretase (Homo sapiens) (UniProt Q96BI3+Q9NZ42+Q8WW43+P49768+Q92542+P49810); assay: Inhibition of gamma secretase in human CUTLL1 cells assessed as effect on NOTCH cleavage level at 25 uM after 24 hrs by Western blotting; assay type: cell-based
Procedure, shortened: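 Western blot of intracellular NOTCH (ICN) in CUTLL1 cells after 24 h exposure to compound alone or with 1 μM dexamethasone. The γ-secretase inhibitor Compound E (100 nM) plus dexamethasone was the reference treatment.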

[14] = system: CUTLL1; assay: Effect on MCM4 gene expression in human CUTLL1 cells in presence of 1 uM dexamethasone at 30 uM after 24 hrs by microarray method; assay type: functional, cell-based; procedure, shortened: as §1
[15] = system: CUTLL1; assay: Effect on TK1 gene expression in human CUTLL1 cells in absence of 1 uM dexamethasone at 30 uM after 24 hrs by microarray method; assay type: functional, cell-based; procedure, shortened: as §2
[16] = system: CUTLL1; assay: Potentiation of dexamethasone-induced cytotoxicity against human CUTLL1 cells with low GR expression levels at 50 uM after 48 hrs by alamar blue assay; assay type: functional, cell-based
Procedure, shortened: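 Human CUTLL1 T-ALL cells engineered to express high (overexpressed) or low (knockdown) glucocorticoid receptor levels. Exposed to compound alone or with 1 μM dexamethasone. Alamar blue growth inhibition read after 48 h.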

[17] = system: CUTLL1; assay: Effect on FEN1 gene expression in human CUTLL1 cells in absence of 1 uM dexamethasone at 30 uM after 24 hrs by microarray method; assay type: functional, cell-based; procedure, shortened: as §1
[18] = system: CUTLL1; assay: Effect on MCM10 gene expression in human CUTLL1 cells in presence of 1 uM dexamethasone at 30 uM after 24 hrs by microarray method; assay type: functional, cell-based; procedure, shortened: as §1
[19] = system: CUTLL1; assay: Effect on RANBP1 gene expression in human CUTLL1 cells in absence of 1 uM dexamethasone at 30 uM after 24 hrs by microarray method; assay type: functional, cell-based; procedure, shortened: as §2
[20] = system: CUTLL1; assay: Effect on CHAF1A gene expression in human CUTLL1 cells in presence of 1 uM dexamethasone at 30 uM after 24 hrs by microarray method; assay type: functional, cell-based; procedure, shortened: as §1
[21] = system: CUTLL1; assay: Effect on PCNA gene expression in human CUTLL1 cells in presence of 1 uM dexamethasone at 30 uM after 24 hrs by microarray method; assay type: functional, cell-based; procedure, shortened: as §2
[22] = system: CUTLL1; assay: Effect on NHP2 gene expression in human CUTLL1 cells in absence of 1 uM dexamethasone at 30 uM after 24 hrs by microarray method; assay type: functional, cell-based; procedure, shortened: as §1
[23] = system: CUTLL1; assay: Effect on SPC25 gene expression in human CUTLL1 cells in absence of 1 uM dexamethasone at 30 uM after 24 hrs by microarray method; assay type: functional, cell-based; procedure, shortened: as §2
[24] = system: CUTLL1; assay: Effect on TWISTNB gene expression in human CUTLL1 cells in absence of 1 uM dexamethasone at 30 uM after 24 hrs by microarray method; assay type: functional, cell-based; procedure, shortened: as §2
[25] = system: CUTLL1; assay: Increase in GR expression in human CUTLL1 cells at < 25 uM after 24 hrs by Western blotting method; assay type: functional, cell-based
[26] = system: CUTLL1; assay: Effect on SPC25 gene expression in human CUTLL1 cells in presence of 1 uM dexamethasone at 30 uM after 24 hrs by microarray method; assay type: functional, cell-based; procedure, shortened: as §2
[27] = system: CUTLL1; assay: Effect on PAICS gene expression in human CUTLL1 cells in presence of 1 uM dexamethasone at 30 uM after 24 hrs by microarray method; assay type: functional, cell-based; procedure, shortened: as §1
[28] = system: CUTLL1; assay: Effect on HELLS gene expression in human CUTLL1 cells in absence of 1 uM dexamethasone at 30 uM after 24 hrs by microarray method; assay type: functional, cell-based; procedure, shortened: as §1
[29] = system: CUTLL1; assay: Effect on LILRB3 gene expression in human CUTLL1 cells in absence of 1 uM dexamethasone at 30 uM after 24 hrs by microarray method; assay type: functional, cell-based; procedure, shortened: as §1
[30] = system: CUTLL1; assay: Effect on POLE3 gene expression in human CUTLL1 cells in presence of 1 uM dexamethasone at 30 uM after 24 hrs by microarray method; assay type: functional, cell-based; procedure, shortened: as §2
[31] = system: CUTLL1; assay: Effect on BCCIP gene expression in human CUTLL1 cells in absence of 1 uM dexamethasone at 30 uM after 24 hrs by microarray method; assay type: functional, cell-based; procedure, shortened: as §1

inhibition [13]: inactive
SMILES: Nc1ncc(-c2ccncc2)c(C2CC2)n1
Activity [1]: inactive
Activity [2]: Active
Activity [3]: inactive
Activity [4]: inactive
Activity [5]: Active
Activity [6]: inactive
Activity [7]: Active
growth inhibition (GI) [8]: inactive
Activity [9]: Active
growth inhibition (GI) [10]: inactive
Activity [11]: Active
Activity [12]: inactive
Activity [14]: Active
Activity [15]: inactive
Activity [16]: Active
Activity [17]: inactive
Activity [18]: Active
Activity [19]: inactive
Activity [20]: Active
Activity [21]: Active
Activity [22]: inactive
Activity [23]: inactive
Activity [24]: inactive
Activity [25]: inactive
Activity [26]: Active
Activity [27]: Active
Activity [28]: inactive
Activity [29]: inactive
Activity [30]: Active
Activity [31]: inactive
